Consider eight compounds from ChEMBL document CHEMBL3272339, “Catechol O-methyltransferase. 7. Affinity labeling with the oxidation products of 6-aminodopamine” (J Med Chem, 1976).

Series [1] addresses T1, Catechol O-methyltransferase (Rattus norvegicus) (UniProt P22734).
T1 sequence (whole entry): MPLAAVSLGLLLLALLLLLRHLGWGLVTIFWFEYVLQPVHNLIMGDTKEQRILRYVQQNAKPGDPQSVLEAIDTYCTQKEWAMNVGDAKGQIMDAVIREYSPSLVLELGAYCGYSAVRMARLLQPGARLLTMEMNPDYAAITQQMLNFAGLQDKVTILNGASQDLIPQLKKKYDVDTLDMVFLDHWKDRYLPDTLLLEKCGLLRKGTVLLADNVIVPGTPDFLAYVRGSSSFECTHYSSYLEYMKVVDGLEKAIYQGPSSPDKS
Description: Inhibition of Sprague-Dawley rat liver COMT under aerobic condition at 37 degC in presence of antioxidant sodium metabisulfite.

Series [2] is described as follows: Chemical stability of the compound in seal ampules containing water under nitrogenous condition at 5 umol/ml measured up to 4 hrs. In kind it is physicochemical. The note with it: buffer, 5000 µM. In outline:
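Stock prepared fresh for each experiment at 5 μmol/ml in water in sealed ampules under nitrogen; aliquots withdrawn as needed and checked for signs of oxidation over up to 4 hr.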

Series [3] deals with T1, Catechol O-methyltransferase (Rattus norvegicus). The series is described as follows: Inhibition of Sprague-Dawley rat liver COMT under anaerobic condition at 37 degC.
Series [4] shares this target. The series is described as follows: Inhibition of Sprague-Dawley rat liver COMT.
For series [5] the target is unchanged. The series is described as follows: Inhibition of Sprague-Dawley rat liver COMT at 0.25 to 1.25 mM preincubated for > 50 mins at 37 degC. In outline: (§1)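 COMT came from male Sprague–Dawley rat liver (180–200 g), purified about 50-fold through the calcium phosphate stage. Inhibitor (fresh aqueous stock under N₂) was preincubated with enzyme, MgCl₂ and phosphate buffer pH 7.60 at 37°. Timed aliquots were assayed for 5 min at 37° with ¹⁴C-SAM and 3,4-dihydroxybenzoate or DHA, stopped with HCl, and products extracted and counted. Residual activity was taken against unpreincubated controls, in duplicate.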

The nature of series [6]: Chemical stability of the compound assessed as polymerization under aerobic condition by spectrophotometric analysis. The series is classed as physicochemical.
In series [7] the target is T1, Catechol O-methyltransferase (Rattus norvegicus). Description: Inhibition of Sprague-Dawley rat liver COMT under aerobic condition at 37 degC in presence of catalase.
Series [8] shares this target. Description: Inhibition of Sprague-Dawley rat liver COMT at 16 to 64 uM preincubated > 50 mins at 37 degC. In outline: as §1
Series [9] shares this target. Description: Inhibition of Sprague-Dawley rat liver COMT under aerobic condition at 5 mM preincubated up to 90 mins followed by enzyme addition at 37 degC measured after 20 mins. Put shortly: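 Inhibitor at 5.0 mM in phosphate buffer pH 7.60 was air-oxidised at 37° for various times. Aliquots then went into preincubation mixtures with purified rat liver COMT (final 64 μM) for 20 min at 37°. Residual activity was measured by the radiochemical assay with ¹⁴C-SAM and catechol substrate, with methylated products extracted into toluene–isoamyl alcohol and counted.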

The target is the same in series [10]. The series is described as follows: Irreversible inhibition of Sprague-Dawley rat liver COMT.
Series [11] is described as follows: Half life of the compound assessed as cyclization to 6-hydroxy-2H-indol-5(3H)-one at 37 degC. In kind it is physicochemical.
For series [12], the target named is T1, Catechol O-methyltransferase (Rattus norvegicus). Description: Inhibition of Sprague-Dawley rat liver COMT using 2.5 mM DHA/0.4 mM SAM as substrate assessed as residual activity under aerobic condition at 189 uM at 37 degC after 40 mins relative to control.
For series [13] the target is unchanged. Description: Inhibition of Sprague-Dawley rat liver COMT at 0.25 mM preincubated for > 50 mins at 37 degC.
Series [14] shares this target. The series is described as follows: Inhibition of Sprague-Dawley rat liver COMT assessed as residual activity under anaerobic condition at 189 uM at 37 degC after 40 mins relative to control. Put shortly: (§2)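 Partially purified rat liver COMT (male Sprague-Dawley, calcium phosphate stage, ~50-fold) preincubated at 37° with inhibitor (189 μM), MgCl2 1.38 mM, phosphate buffer pH 7.60. Additions: sodium metabisulfite 0.15 M or catalase 250 μg. Anaerobic runs in sealed ampules under nitrogen. Residual activity vs unpreincubated controls; duplicates.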

Series [15] shares this target. The series is described as follows: Inhibition of Sprague-Dawley rat liver COMT using 2.5 mM DHA as substrate assessed as residual activity under aerobic condition at 189 uM at 37 degC after 40 mins relative to control.
For series [16] the target is unchanged. Description: Inhibition of Sprague-Dawley rat liver COMT using 10 mM DHA/0.4 mM SAM as substrate assessed as residual activity under aerobic condition at 189 uM at 37 degC after 40 mins relative to control.
Series [17] has the same target. Description: Inhibition of Sprague-Dawley rat liver COMT using 0.76 mM SAH as substrate assessed as residual activity under aerobic condition at 189 uM at 37 degC after 40 mins relative to control.
For series [18] the target is unchanged. The series is described as follows: Inhibition of Sprague-Dawley rat liver COMT assessed as residual activity under aerobic condition at 189 uM at 37 degC after 40 mins in presence of catalase relative to control. Put shortly: as §2
Series [19] has the same target. The series is described as follows: Inhibition of Sprague-Dawley rat liver COMT using > 0.3 mM SAH as substrate at 0.19 mM at 37 degC after 40 mins.
The target is the same in series [20]. The series is described as follows: Inhibition of Sprague-Dawley rat liver COMT using > 0.3 mM SAM as substrate at 0.19 mM at 37 degC after 40 mins.
For series [21] the target is unchanged. The series is described as follows: Inhibition of Sprague-Dawley rat liver COMT assessed as residual activity under aerobic condition at 189 uM at 37 degC after 40 mins in presence of antioxidant sodium metabisulfite relative to control. In outline: as §2
Series [22] has the same target. The series is described as follows: Inhibition of Sprague-Dawley rat liver COMT using 10 mM DHA/0.4 mM SAH as substrate assessed as residual activity under aerobic condition at 189 uM at 37 degC after 40 mins relative to control.
The target is the same in series [23]. The series is described as follows: Inhibition of Sprague-Dawley rat liver COMT using 0.76 mM SAM as substrate assessed as residual activity under aerobic condition at 189 uM at 37 degC after 40 mins relative to control.
Series [24] has the same target. The series is described as follows: Inhibition of Sprague-Dawley rat liver COMT assessed as residual activity under aerobic condition at 189 uM at 37 degC after 40 mins relative to control. Put shortly:
as §2

Series [25] shares this target. The series is described as follows: Inhibition of Sprague-Dawley rat liver COMT using 10 mM DHA as substrate assessed as residual activity under aerobic condition at 189 uM at 37 degC after 40 mins relative to control.

Calls of active or inactive are those of the source. The rule behind the calls is not given here.

On to `Br.CC(N)C(C)(C)c1cc(O)c(O)cc1N` (centres undefined), for which the inhibition entry in series [1] and in series [3] was “inactive” throughout. In series [2], the Stability entry is listed as “Stable”. In addition, the inhibition result in series [4] was “Active”.
Consider `Br.NCC1(c2cc(O)c(O)cc2N)CCCC1`, for which the inhibition result in series [1] and in series [3] was “inactive” in each case. For the same compound, the Stability result in series [2] was “Stable”. Further, the inhibition entry in series [5] is “Active”.
On to `C[N+](C)(C)CCC1=CC(=O)C(O)=CC1=N.[Br-]`, for which the Stability entry in series [6] was “Unstable”.
As to `Br.CN(C)CCC1=CC(=O)C(O)=CC1=N`, the Stability result in [6] is recorded as “Unstable”.
For `Br.C[N+](C)(C)CCc1cc(O)c(O)cc1N.[Br-]`, the inhibition result in series [1], in series [8], in series [3] and in series [9] was “inactive” throughout. For the same compound, the inhibition entry in series [7] and in series [10] was “Active” in each case. For the same compound, the Stability entry in series [2] is given as “Stable”.
The half-life is the time in which the quantity being followed falls by half. Consider `N=C1C=C(O)C(=O)C=C1CCN`, for which, in series [11], the half-life is 30 s.
As to `Br.Br.CN(C)CCc1cc(O)c(O)cc1N`, the inhibition entry in series [1] and in [3] was “inactive” in each case. Moreover, the inhibition result in [7] and in series [10] was “Active” in each case. Further, the Stability result in series [2] is reported as “Stable”.
On to `NCCc1cc(O)c(O)cc1N`, for which the Activity in series [12] was 63%; in [14], 103%; in [15], 10%; in [16], 85%; in series [17], 52%; in series [18], 1%. The Activity in series [21] stood at 77%; in series [22] it was 94%; in [23] it was 26%; in series [24], 2%; in [25] it was 17%. Further, the inhibition entry in series [13], in [19], in series [20] and in [10] was “Active” throughout. Besides, in series [2], the Stability result was “Stable”.
